# Compound activity: PubChem, Johns Hopkins Ion Channel Center
# MrgX1 antagonist: blocks BAM8-22 activation of human MrgX1 receptor; Q96LB2; MRGX1-HEK293 calcium flux, Fluo-4, BAM8-22 antagonism; hits give low values; B-score at 10 µM; actives 1.3% (n = 310,000); AID 588676;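 active = calcium-response B-score plate-corrected more than 3 library SD below zero, starting fluorescence within 5 deviations, no agonist response on first addition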;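 also: peak minus trough fluorescence over baseline after final BAM8-22 challenge near maximal dose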
# Target sequence (Q96LB2 whole entry, looked up): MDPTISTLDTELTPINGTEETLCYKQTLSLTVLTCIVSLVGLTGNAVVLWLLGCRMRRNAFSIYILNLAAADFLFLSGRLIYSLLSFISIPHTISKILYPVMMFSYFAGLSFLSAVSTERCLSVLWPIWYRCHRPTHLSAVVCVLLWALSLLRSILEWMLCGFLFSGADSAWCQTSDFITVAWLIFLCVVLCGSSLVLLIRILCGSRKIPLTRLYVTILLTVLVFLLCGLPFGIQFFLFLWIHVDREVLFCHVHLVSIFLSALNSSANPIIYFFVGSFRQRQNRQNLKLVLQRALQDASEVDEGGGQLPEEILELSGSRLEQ
# RGS4 pot: RGS4 potentiation or activation; HEK293 M3R/inducible RGS4, carbachol calcium flux Fluo4; hits give low values; B-score at 10 µM; actives 0.92% (n = 310,000);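 active = B-score of the integrated calcium signal more than 4 SD below the library mean, with starting fluorescence not abnormally high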;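 also: negative B-score means reduced calcium response which marks RGS4 activation or potentiation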
#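 System – HEK293 FlpIn-TREx cells, stable M3R, doxycycline-inducible RGS4 · Reagent – ECmax carbachol challenge · Times – compound preincubation 20 min at room temperature before agonist · Technique – Fluo4 fluorescence kinetic imaging of calcium · Measure – B score of integrated Fluo4 ratio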
# MrgX1 agonist: human MrgX1 receptor agonism, primary screen. MrgX1-HEK293 cells, Fluo-4 calcium fluorescence, agonist mode; hits give high values. B-score at 10 µM. actives 0.44% (n = 310,000). AID 588627;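 active = calcium response B-score plate-corrected fluorescence ratio at least 3 library SD, with starting fluorescence B-score inside 5 SD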
#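 Test system: HEK293 cells stably expressing human MrgX1 receptor; amount: 15,000 cells per well; doses: compound delivered in addition one of three; times: overnight plating before 1 h dye loading; detection: Fluo-4 NW calcium-flux fluorescence, kinetic read; read-out basis: B-scored fluorescence response ratio; controls: positive and negative controls per plate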
# MrgX1 PAM: allosterically activates human MrgX1 receptor signaling; MrgX1-HEK293, Fluo-4 calcium flux, FDSS; hits give high values; B-score at 10 µM; actives 0.63% (n = 310,000);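 active = plate-corrected calcium response at least 3 library SD above typical, normal starting fluorescence, not activating the receptor alone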;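 also: compound read alongside a low EC10 to EC30 dose of BAM8-22 agonist; peak minus trough fluorescence over baseline measured at the second addition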
# RGS4 inh: human RGS4 inhibition | P49798 | HEK293 M3R/RGS4 inducible, Fluo-4 calcium flux; hits give high values; triggered by carbachol at its EC20 | B-score at 10 µM | actives 0.45% (n = 310,000) | AID 463165;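 active = B-score, a plate-corrected calcium signal, over three deviations above library mean, with baseline fluorescence within five deviations of library mean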;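 also: RGS4 expression induced by doxycycline in cells with stable M3 receptor; B-score is computed from the integrated fluorescence ratio over baseline after carbachol; higher B-score means a larger calcium signal and so more RGS4 inhibition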
# Target sequence (P49798 whole entry, looked up): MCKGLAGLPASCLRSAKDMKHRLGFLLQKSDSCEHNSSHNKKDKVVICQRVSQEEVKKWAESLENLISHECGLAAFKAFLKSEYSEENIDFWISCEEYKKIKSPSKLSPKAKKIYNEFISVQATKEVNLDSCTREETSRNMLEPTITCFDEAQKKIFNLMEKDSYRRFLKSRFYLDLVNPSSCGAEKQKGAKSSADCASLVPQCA
# RGS4 activ val: confirmation of RGS4 activators. shares compounds with RGS4 pot. HEK293 M3R/RGS4 inducible, carbachol calcium flux Fluo4. inhibition, % at 10 µM. actives 89% (n = 1,100). AID 602282;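 active = inhibition above 3 SD of the buffer control wells, cut at about 41% in these data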;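 also: signal is the integrated peak-minus-minimum Fluo4 fluorescence over baseline ratio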
# M3R Ca counter: counter-screen for RGS4 activators: effect in non-induced cells | shares compounds with RGS4 pot | HEK293 M3R non-induced RGS4, Fluo4 calcium flux; after carbachol challenge at its EC90 | inhibition, % at 10 µM | actives 82% (n = 1,100) | AID 602283;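 active = inhibition exceeding 3 SD of buffer-only control wells, cut at about 26% in these data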;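 also: percent drop in integrated peak-minus-baseline over baseline Fluo4 ratio after carbachol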
# Hits are given with their value; . = inactive; / = no result given. Compounds with a hit are over-represented: about 3.5% of the library has one in this group of screens.
SMILES,MrgX1 antagonist,RGS4 pot,MrgX1 agonist,MrgX1 PAM,RGS4 inh,RGS4 activ val,M3R Ca counter
CCOC(=O)C1CCN(C(=O)C2CCN(c3nnc(-n4cccc4)s3)CC2)CC1,.,.,.,.,.,/,/
Cc1ccc(C(=O)CCS(=O)(=O)c2ccc(Br)cc2)cc1,.,.,.,.,.,/,/
CC(=O)Nc1ccc(SCC(=O)OCC(=O)NC(=O)NCc2ccco2)cc1,.,.,.,.,.,/,/
Cc1onc(-c2ccccc2)c1C(O)c1ccc(F)cc1 (configuration not stated),.,.,.,.,.,/,/
CC(C)(C)C(O)(CC#CCN1CCCC1)c1ccccc1 (configuration not stated),.,-9.4,.,.,.,76,31
CCN(CC)S(=O)(=O)c1cccc(NC(=O)C2SC(=Nc3ccc(C)cc3C)C(C(=O)NC(C)COC)=C2N)c1 (configuration not stated),.,.,.,.,.,/,/
O=C(NC(Cc1ccccc1)C(=O)O)C1CCN(S(=O)(=O)c2ccccc2C(F)(F)F)CC1 (configuration not stated),.,.,.,.,.,/,/
C/C(CC(=O)Nc1ccc2c(c1)OCCO2)=N\NC(=O)COc1ccc(C)cc1Br,.,.,.,.,.,/,/
CC(C)(O)C#Cc1ccc(CN2CCCC(CO)(Cc3cccc(Cl)c3)C2)cc1 (configuration not stated),.,-9,.,.,.,76,31
CSc1ccc(C(=O)C2CCCN(Cc3ccc(N4CCNC4=O)cc3)C2)cc1 (configuration not stated),.,-8,.,.,.,91,57
O=C(OCC(=O)N1CCc2ccccc21)c1c2c(nc3ccccc13)CCCC2,.,-9.1,.,.,.,80,84
CC(C)Oc1cccc(C(=O)NC(=S)Nc2ccc(N3CCN(C)CC3)cc2)c1,.,-11,.,.,.,92,93
CN(C)CCCOC(=O)C1c2ccccc2Oc2ccccc21,.,-8.5,.,.,.,92,91
Cc1cc(Cl)c(S(=O)(=O)N2CCN(c3ccccn3)CC2)cc1OCC(=O)NC1CCCCC1,.,-8,.,.,.,92,75
Cc1cc(/C=C2\C(=N)N3N=C(CC(=O)N4CCOCC4)SC3=NC2=O)c(C)n1Cc1ccccc1,.,.,.,.,.,/,/
CC(C)(C)N(Cc1ccccc1)C(=O)c1ccc2c(c1)OCCO2,.,-9.2,.,.,.,92,54
c1ccc(COc2ccc(CNCc3cccnc3)cc2)cc1,.,-13,.,.,.,84,42
Cc1cccc(NC(=O)CNC(=O)C23CC4CC(CC(Cl)(C4)C2)C3)n1,.,.,.,.,.,/,/
CC(C)N(Cc1nccn1C)C(=O)c1ccc2oc(Cc3ccccc3)nc2c1,/,.,/,/,.,/,/
Brc1ccc(Nc2nc(-c3cccnc3)cs2)cc1,.,.,.,.,.,/,/
Cc1cc(N2CCCCCC2)nc2ccccc12,.,-10,.,.,.,92,48
Cc1ccc(S(=O)(=O)N2CCc3ccccc3C2)cc1,.,.,.,.,.,/,/
CCC(=O)N(CCc1ccccc1)Cc1cc2ccc(OC)cc2[nH]c1=O,.,.,.,.,.,/,/
CCOC(=O)Nc1ccc2c(c1)N(C(=O)CCN(CC)CC)c1ccccc1CC2,.,.,.,.,.,/,/
COc1ccc(C)cc1S(=O)(=O)N1CCC(C(=O)NC2CCCC2)CC1,.,-8.1,.,.,.,.,.
SMILES,MrgX1 antagonist,RGS4 pot,MrgX1 agonist,MrgX1 PAM,RGS4 inh,RGS4 activ val,M3R Ca counter
Cc1ccc(CS(=O)(=O)c2cn(CC(=O)N3CCOCC3)c3ccccc23)cc1,.,.,.,.,.,/,/
CCS(=O)(=O)N1CCN(c2ccc(S(=O)(=O)N3CCOCC3)cc2)CC1,.,.,.,.,.,/,/
CC1CCCN(CCCCOc2cccc(Br)c2)C1 (configuration not stated),.,-7.5,.,.,.,92,64
CN1CCN(CC(=O)N2c3ccccc3Sc3ccccc32)CC1,.,-11,.,.,.,92,76
CCN(CC)c1ccc(-c2nc3cnccn3c2NC2CCCC2)cc1,.,-7.9,.,.,.,54,.
CCCc1cc(C(=O)N2CCCC(Nc3ccc(C)c(C)c3)C2)n(C)n1 (configuration not stated),.,.,.,.,.,/,/
